In ChEMBL document CHEMBL1208790, “Exploration of a new series of CCR5 antagonists: multi-dimensional optimization of a sub-series containing N-substituted pyrazoles” (Bioorg Med Chem Lett, 2010) one finds logD data, which are given here for 4 compounds.

Broadly, the logD is lipophilicity at a set pH, counting ionised and neutral species. A high value points to higher lipophilicity.

A short description of the data set: Lipophilicity, log D of the compound at pH 7 by shake flask method. The conditions noted are these: buffer. Format: physicochemical. In a few lines:
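High-throughput shake-flask log D determination at pH 7.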
With `Cc1ncnc(C)c1C(=O)N1C[C@H]2CN(CC[C@H](NC(=O)C3CCCC3)c3ccccc3)C[C@H]2C1`, the logD was found to be 1.37.

Regarding `Cc1cc(C#N)nc(C)c1C(=O)N1C[C@H]2CN(CC[C@H](NC(=O)C3CCCC3)c3ccccc3)C[C@H]2C1`, the logD came to 1.89.

Consider `Cc1ccnc(C)c1C(=O)N1C[C@H]2CN(CC[C@H](NC(=O)C3CCCC3)c3ccccc3)C[C@H]2C1`, for which the logD came out at 1.9.

Compound `Cc1nn(-c2ccccc2)c(C)c1C(=O)N1C[C@H]2CN(CC[C@H](NC(=O)C3CCCC3)c3ccccc3)C[C@H]2C1` registered a logD of 2.92.
